# Reference: PMC10431048 (CPT: Pharmacometrics & Systems Pharmacology, 2023)
# Values joined by “and” are separate entries in the source; they are usually repeats but may differ in a detail not shown here. Equal values may be shown once. “Also recorded” adds a separate entry of the source. Read-outs that look alike come from different tables or passages of the source.
# Experiments:
# [1] = sparsentan 400 titrating to 800 mg/day vs irbesartan, week 36; cited from earlier work
# [2] = mass balance study; ref study 021HVOL16005, data on file; cited from earlier work
# [3] = type: in vivo, human; settings: for change in steady-state AUC vs base: 800 mg once daily
# Method in brief: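 Simulated steady-state exposure (AUC, Cmax, Cmin) at 800 mg/day from the final model for a typical white male FSGS subject: 800-mg tablet, median ALKP and CrCL, no moderate or strong CYP3A4 inhibitor. Continuous covariates were set one at a time to 5th and 95th percentiles, and categorical covariates to alternative categories. Multivariate effects came from post hoc individual estimates stratified by covariate category.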
# Population PK model = type: in vivo, human
# Method in brief: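 Plasma from nine trials (healthy, hepatic-impaired, FSGS; K2EDTA; acetonitrile precipitation; deuterated internal standard) was assayed by LC-MS/MS, 2.00–4000 ng/mL, LLOQ 2 ng/mL; samples below LLOQ were excluded. NONMEM FOCE-I fit: two compartments, lag plus first-order absorption, proportional-plus-additive error, nonlinear Frel above 200 mg, instant CL/F induction after first dose. Covariates: forward p<0.01, backward p<0.001. Bootstrap gave standard errors.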
# [4] = mild and moderate hepatic impairment; ref study 021IHFX16009, data on file; cited from earlier work
# [5] = cited from earlier work
# CYP3A = settings: ref data on file, cited from earlier work
# [6] = ALKP at the 5th and 95th percentile
# [7] = CrCL at the 5th and 95th percentile
# [8] = covariates other than moderate/strong CYP3A4 inhibitors, steady-state 800 mg
# [9] = log-domain coefficient, vs capsule
# [10] = log-domain coefficient, vs white
smiles,measurement,setting,value
CCCCC1=NC2(CCCC2)C(=O)N1Cc1ccc(-c2ccccc2S(=O)(=O)Nc2noc(C)c2C)c(COCC)c1 [sparsentan],"FPRE response, interim results",[1],significantly greater
same,urinary excretion,[2],2.18 % of the radioactive dose
same,effect of ALKP on AUC,[3]; [6],< 15%
same,effect of ALKP on Cmax,[3]; [6],< 10%
same,impact of CrCL on AUC,[3]; [7],< 20%
same,impact of CrCL on Cmax,[3]; [7],< 10%
same,steady-state exposures across race,"[3]; FSGS, 800-mg tablet",comparable
same,steady-state exposure by age bracket,"[3]; FSGS, 800-mg tablet, age 8-17, 18-64, >=65 years",increase
same,effect of formulation on steady-state AUC,[3]; capsule and crushed tablet compared to tablet,unaffected; also recorded: no overall change
same,increase in steady-state Cmax by formulation,"[3]; capsule and crushed tablet formulations compared to tablet, 800 mg",less than 10%
same,effect of other covariates on AUC,[3]; [8],less than 20%
same,effect of other covariates on Cmax,[3]; [8],less than 20%
same,impact of sex and race on steady-state AUC,"[3]; female, White, Black, Asian",< 15%
same,impact of sex and race on steady-state Cmax,"[3]; female, White, Black, Asian",< 15%
same,change in steady-state Cmax vs base,[3]; moderate CYP3A4 inhibitor comedication,16.0%
same,change in steady-state AUC vs base,"[3]; moderate CYP3A4 inhibitor comedication, FSGS",31.4% and 31%
same,change in steady-state AUC vs base,"[3]; strong CYP3A4 inhibitor comedication, FSGS",191.3% and 191%
same,Vc/F (derived),Population PK model; 800 mg dose,69.5 L
same,Vp/F (derived),Population PK model; 800 mg dose,17.0 L
same,CL/F (derived),"Population PK model; 800 mg dose, single dose, reference subject",5.47 L/h
same,Q/F,"Population PK model; 400-mg dose, reference subject",2.03 L/h
same,Vp/F,"Population PK model; 400-mg dose, reference subject",12.1 L
same,Vc/F,"Population PK model; 400-mg dose, reference subject white female, 400-mg capsule",49.3 L
same,effect of co-medications on PK,"Population PK model; acid reducer (including proton pump inhibitors), P-gp inhibitor, or mild CYP3A4 inhibitor",No significant effect
same,Induction change in CL,"Population PK model; additional CL at steady-state (CYP3A auto-induction), 400-mg reference subject",1.23 L/h
same,Ka,Population PK model; capsule (reference),0.740 h⁻¹
same,half-life,"Population PK model; human, plasma, oral, 800 mg",576 min
same,Variance Ka,Population PK model; interindividual random effect,0.474
same,Variance Vc,Population PK model; interindividual random effect,0.234
same,Effect on Ka: Crushed tablet,Population PK model; [9],0.080
same,Effect on Ka: Tablet,Population PK model; [9],−0.306
same,Effect on Vc: Asian,Population PK model; [10],0.265
same,Effect on Vc: Black or African American,Population PK model; [10],0.309
same,increase of clearance due to CYP3A auto-induction at steady-state,Population PK model; steady-state vs first dose,32%
same,effect of hepatic impairment on sparsentan exposure,[4],not having a large effect
same,reduction in urinary protein to creatinine ratio (UP/C),"[5]; sparsentan 200, 400, or 800 mg/day vs irbesartan 300 mg/day, 8 weeks",higher reduction
same,rates of patients reaching the FSGS partial remission end point (FPRE),[5]; sparsentan vs irbesartan,higher rates
same,interaction with CYP3A in vitro,CYP3A; in vitro,competitive inhibitor and inducer
same,metabolism,CYP3A,primarily metabolized by CYP3A
